In PMC2199177 (The Journal of Experimental Medicine, 1997):

Key:
S17 CTL [1] = experiment: Interferon γ assay; format: cell-based
In short: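 CTL were incubated with peptide-sensitized P815 targets as in the cytotoxicity assay, with peptide derivatives at 10−6–10−11 M, some runs with SF1-1.1.1 Fab′ (anti-Kd α3) to block CD8 participation. After 24 h, supernatant IFN-γ was measured by ELISA and values were normalized to the wt ligand. Triplicates, at least two experiments.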

T1 CTL = experiment: 51Cr-release assay; format: cell-based; details: without Fab'
In short: (§1)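 51Cr-labeled P815 targets (2 × 10^3/well) in DMEM with FCS (5%) and Hepes (10 mM) plus 10-fold peptide dilutions, 10−6–10−13 M. Cloned CTL (6 × 10^3/well) added, 4 h at 37°C, then supernatant 51Cr counted. Specific lysis was derived from spontaneous and total release. Relative activity is the wt half-maximal-lysis concentration divided by the variant's, normalized by relative Kd competitor activity. Triplicates, at least two experiments.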

S14 CTL [2] = details: ref [4]; cited from earlier work
S17 CTL [3] = experiment: 51Cr-release assay; format: cell-based; details: without Fab'
In short: as §1

S14 CTL [4] = experiment: 51Cr-release assay; format: cell-based; details: without Fab'
In short: as §1

Substance | effect of blocking of CD8 (SF1-1.1.1 Fab') on IFN-γ production (S17 CTL [1]) | functional phenotype (antigen recognition versus TCR-ligand binding) (S17 CTL [3]) | other results
IASA-YIPSAEK(ABA)I [WT] | substantially increased |  | 
IASA-YIASAEK(ABA)I [P255A] |  |  | functional phenotype (antigen recognition versus TCR-ligand binding) (T1 CTL): strong agonists
IASA-YILSAEK(ABA)I [P255L] |  |  | functional phenotype (S14 CTL [2]): antagonist
IASA-YISSAEK(ABA)I [P255S] | substantially increased | weak agonists | 
IASA-YIPAAEK(ABA)I [S256A] |  | strong agonists | 
IASA-YIPSAAK(ABA)I [E258A] |  |  | functional phenotype (antigen recognition versus TCR-ligand binding) (S14 CTL [4]): weak agonists
